From ChEMBL document CHEMBL1125875, “Renin inhibitory peptides. Incorporation of polar, hydrophilic end groups into an active renin inhibitory peptide template and their evaluation in a human renin infused rat model and in conscious sodium-depleted monkeys” (J Med Chem, 1991)
Numbered stars: 1 amine (or outer) side, 2 acyl side, 3 side chain; on linkers, the order of the positions; unused ones are H or OH. Square brackets hold non-standard residues; d marks the D form. Peptide text beside a SMILES is read from it. * marks the point of attachment. ξ: configuration not given here. LeuΨ(ξCHOHCH2)Val = CC(C)C[C@H](N[*:1])C(O)C[C@H](C(=O)[*:2])C(C)C; X1 = CC(C)[C@H](C[C@H](O)[C@H](CC1CCCCC1)N[*:1])C(=O)[*:2]; Suberoyl(NMe-taurine) = CN(CCS(=O)(=O)O)C(=O)CCCCCCC(=O)*; X3 = CC(C)C[C@H](N[*:1])[C@@H](O)C[C@H](C(=O)[*:2])C(C)C; NH(2-picolyl-N-oxide) = [O-][n+]1ccccc1CN*; γGlu = O=C(O)[C@H](CCC(=O)[*:2])N[*:1]; NMeH = CN[C@@H](Cc1c[nH]cn1)C(=O)O; NHCH2(2-pyridyl) = c1ccc(CN*)nc1; X4 = O=C(CCCO[P+]([O-])(O)O)*; X5 = O=C(CCCOP(=O)(O)O)*; X2 = O=C(COP(=O)(O)O)*

Biological target: T1, Renin (Homo sapiens, UniProt P00797)
T1 sequence (P00797 whole entry): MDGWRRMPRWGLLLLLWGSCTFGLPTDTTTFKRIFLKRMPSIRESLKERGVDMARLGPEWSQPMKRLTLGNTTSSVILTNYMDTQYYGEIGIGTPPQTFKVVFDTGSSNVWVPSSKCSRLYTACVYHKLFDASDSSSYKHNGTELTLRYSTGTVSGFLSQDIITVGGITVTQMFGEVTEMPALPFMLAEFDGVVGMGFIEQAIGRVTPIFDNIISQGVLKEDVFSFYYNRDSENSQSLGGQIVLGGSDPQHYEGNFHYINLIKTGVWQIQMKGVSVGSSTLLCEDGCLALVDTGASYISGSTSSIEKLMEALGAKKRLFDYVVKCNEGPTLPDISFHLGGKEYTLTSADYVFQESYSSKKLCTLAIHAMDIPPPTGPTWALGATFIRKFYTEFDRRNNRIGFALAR
Assay: Inhibition of human plasma renin.
Assay type: cell-free
In short: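 IC50 taken as the inhibitor concentration at which 50% of renin enzymatic activity remains.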

| IC50 | SMILES |
| --- | --- |
| 2.5 nM | CC[C@H](C)[C@H](NC(=O)[C@@H](CC(O)[C@H](CC(C)C)NC(=O)[C@H](Cc1c[nH]cn1)N(C)C(=O)[C@H](Cc1ccccc1)NC(=O)[C@@H]1CCCN1C(=O)COP(=O)(O)O)C(C)C)C(=O)NCc1cccc[n+]1[O-] (some centres undefined) (X2-PF[NMeH][LeuΨ(ξCHOHCH2)Val]I-{NH(2-picolyl-N-oxide)}) |
| 1.6 nM | CC[C@H](C)[C@H](NC(=O)[C@@H](C[C@H](O)[C@H](CC(C)C)NC(=O)[C@H](Cc1c[nH]cn1)N(C)C(=O)[C@H](Cc1ccccc1)NC(=O)[C@@H]1CCCN1C(=O)COP(=O)(O)O)C(C)C)C(=O)NCc1ccccn1 (X2-PF[NMeH][X3]I-{NHCH2(2-pyridyl)}) |
| 1.9 nM | CC[C@H](C)[C@H](NC(=O)[C@@H](CC(O)[C@H](CC(C)C)NC(=O)[C@H](Cc1cnc[nH]1)N(C)C(=O)[C@H](Cc1ccccc1)NC(=O)[C@@H]1CCCN1C(=O)CCCO[P+]([O-])(O)O)C(C)C)C(=O)NCc1cccc[n+]1[O-] (some centres undefined) (X4-PF[NMeH][LeuΨ(ξCHOHCH2)Val]I-{NH(2-picolyl-N-oxide)}) |
| 0.45 nM | CC[C@H](C)[C@H](NC(=O)[C@@H](C[C@H](O)[C@H](CC(C)C)NC(=O)[C@H](Cc1c[nH]cn1)N(C)C(=O)[C@H](Cc1ccccc1)NC(=O)[C@@H]1CCCN1C(=O)CCCOP(=O)(O)O)C(C)C)C(=O)NCc1ccccn1 (X5-PF[NMeH][X3]I-{NHCH2(2-pyridyl)}) |
| 0.31 nM | CC[C@H](C)[C@H](NC(=O)[C@@H](CC(O)[C@H](CC(C)C)NC(=O)[C@H](Cc1c[nH]cn1)N(C)C(=O)[C@H](Cc1ccccc1)NC(=O)[C@@H]1CCCN1C(=O)CCCCCCC(=O)N(C)CCS(=O)(=O)O)C(C)C)C(=O)NCc1cccc[n+]1[O-] (some centres undefined) ({Suberoyl(NMe-taurine)}-PF[NMeH][LeuΨ(ξCHOHCH2)Val]I-{NH(2-picolyl-N-oxide)}) |
| 0.32 nM | CC[C@H](C)[C@H](NC(=O)[C@@H](C[C@H](O)[C@H](CC1CCCCC1)NC(=O)[C@H](Cc1c[nH]cn1)N(C)C(=O)[C@H](Cc1ccccc1)NC(=O)[C@@H]1CCCN1C(=O)CC[C@H](N)C(=O)O)C(C)C)C(=O)NCc1cccc[n+]1[O-] (γGlu-PF[NMeH][X1]I-{NH(2-picolyl-N-oxide)}) |

More lines, now with the values behind:

| SMILES | IC50 |
| --- | --- |
| CC(C)CCNC(=O)[C@@H](C[C@H](O)[C@H](CC1CCCCC1)NC(=O)[C@H](Cc1c[nH]cn1)N(C)C(=O)[C@H](Cc1ccccc1)NC(=O)CC(C)(C)N)C(C)C | 0.41 nM |
| CC[C@H](C)[C@H](NC(=O)[C@@H](C[C@H](O)[C@H](CC(C)C)NC(=O)[C@H](Cc1c[nH]cn1)N(C)C(=O)[C@H](Cc1ccccc1)NC(=O)CCCCCCC(=O)N(C)CCS(=O)(=O)O)C(C)C)C(=O)NCc1ccccn1 | 0.66 nM |
| CC(C)CCNC(=O)[C@@H](C[C@H](O)[C@H](CC1CCCCC1)NC(=O)[C@H](Cc1c[nH]cn1)N(C)C(=O)[C@H](Cc1ccccc1)NC(=O)[C@@H]1CCCN1C(=O)CC[C@H](N)C(=O)O)C(C)C | 0.28 nM |
| CC[C@H](C)[C@H](NC(=O)[C@@H](C[C@H](O)[C@H](CC1CCCCC1)NC(=O)[C@H](Cc1c[nH]cn1)N(C)C(=O)[C@H](Cc1ccccc1)NC(=O)CC(C)(C)N)C(C)C)C(=O)NCc1cccc[n+]1[O-] | 0.43 nM |
| CC[C@H](C)[C@H](NC(=O)[C@@H](C[C@H](O)[C@H](CC1CCCCC1)NC(=O)[C@H](Cc1c[nH]cn1)N(C)C(=O)[C@H](Cc1ccccc1)NC(=O)CC(C)(C)N)C(C)C)C(=O)NCc1ccccn1 | 0.29 nM |
| CC[C@H](C)[C@H](NC(=O)[C@@H](C[C@H](O)[C@H](CC(C)C)NC(=O)[C@H](Cc1c[nH]cn1)N(C)C(=O)[C@H](Cc1ccccc1)NC(=O)CCCCCCC(=O)N(C)CCS(=O)(=O)O)C(C)C)C(=O)NCc1cccc[n+]1[O-] | 1.2 nM |
| CC[C@H](C)[C@H](NC(=O)[C@@H](CC(O)[C@H](CC(C)C)NC(=O)[C@H](Cc1c[nH]cn1)N(C)C(=O)[C@H](Cc1ccccc1)NC(=O)[C@@H]1CCCN1C(=O)CCCCCCC(=O)N(C)CCS(=O)(=O)O)C(C)C)C(=O)NCc1ccccn1 (some centres undefined) ({Suberoyl(NMe-taurine)}-PF[NMeH][LeuΨ(ξCHOHCH2)Val]I-{NHCH2(2-pyridyl)}) | 1.8 nM |
| CC[C@H](C)[C@H](NC(=O)[C@@H](C[C@H](O)[C@H](CC1CCCCC1)NC(=O)[C@H](Cc1c[nH]cn1)N(C)C(=O)[C@H](Cc1ccccc1)NC(=O)[C@@H]1CCCN1C(=O)CC[C@H](N)C(=O)O)C(C)C)C(=O)NCc1ccccn1 (γGlu-PF[NMeH][X1]I-{NHCH2(2-pyridyl)}) | 0.29 nM |
